The target of data set [1] is Mast cell carboxypeptidase A (Rattus norvegicus, UniProt P21961). As to the kind of experiment: Inhibition of rat CPA3 using AAFP as substrate preincubated for 45 mins measured at 30 sec intervals for 15 mins by UV/vis-spectrophotometry. The essentials: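 Enzyme, inhibitor and buffer preincubated 45 min at 37 °C, then substrate added. Read at 355 nm every 30 sec for 15 min as initial velocities, in triplicate.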

In data set [2] the target is Cytosolic carboxypeptidase 1 (Homo sapiens) (UniProt Q9UPW5). As to the kind of experiment: Inhibition of human CCP1 at 1 nM to mM using tubulin as substrate preincubated for 45 mins measured at 30 sec intervals for 15 mins by UV/vis-spectrophotometry. In short, it runs like this: (§1)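 hCCP1 or hCCP6 at 1.0x10-6 g with tubulin (12.5x10-5 g) as substrate in 20 mM Tris-HCl pH 7.5, 100 mM NaCl. Enzyme, inhibitor and buffer preincubated 45 min at 37 °C before substrate addition; run in triplicate.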
Cytosolic carboxypeptidase 1 (Homo sapiens), sequence (Q9UPW5 whole entry): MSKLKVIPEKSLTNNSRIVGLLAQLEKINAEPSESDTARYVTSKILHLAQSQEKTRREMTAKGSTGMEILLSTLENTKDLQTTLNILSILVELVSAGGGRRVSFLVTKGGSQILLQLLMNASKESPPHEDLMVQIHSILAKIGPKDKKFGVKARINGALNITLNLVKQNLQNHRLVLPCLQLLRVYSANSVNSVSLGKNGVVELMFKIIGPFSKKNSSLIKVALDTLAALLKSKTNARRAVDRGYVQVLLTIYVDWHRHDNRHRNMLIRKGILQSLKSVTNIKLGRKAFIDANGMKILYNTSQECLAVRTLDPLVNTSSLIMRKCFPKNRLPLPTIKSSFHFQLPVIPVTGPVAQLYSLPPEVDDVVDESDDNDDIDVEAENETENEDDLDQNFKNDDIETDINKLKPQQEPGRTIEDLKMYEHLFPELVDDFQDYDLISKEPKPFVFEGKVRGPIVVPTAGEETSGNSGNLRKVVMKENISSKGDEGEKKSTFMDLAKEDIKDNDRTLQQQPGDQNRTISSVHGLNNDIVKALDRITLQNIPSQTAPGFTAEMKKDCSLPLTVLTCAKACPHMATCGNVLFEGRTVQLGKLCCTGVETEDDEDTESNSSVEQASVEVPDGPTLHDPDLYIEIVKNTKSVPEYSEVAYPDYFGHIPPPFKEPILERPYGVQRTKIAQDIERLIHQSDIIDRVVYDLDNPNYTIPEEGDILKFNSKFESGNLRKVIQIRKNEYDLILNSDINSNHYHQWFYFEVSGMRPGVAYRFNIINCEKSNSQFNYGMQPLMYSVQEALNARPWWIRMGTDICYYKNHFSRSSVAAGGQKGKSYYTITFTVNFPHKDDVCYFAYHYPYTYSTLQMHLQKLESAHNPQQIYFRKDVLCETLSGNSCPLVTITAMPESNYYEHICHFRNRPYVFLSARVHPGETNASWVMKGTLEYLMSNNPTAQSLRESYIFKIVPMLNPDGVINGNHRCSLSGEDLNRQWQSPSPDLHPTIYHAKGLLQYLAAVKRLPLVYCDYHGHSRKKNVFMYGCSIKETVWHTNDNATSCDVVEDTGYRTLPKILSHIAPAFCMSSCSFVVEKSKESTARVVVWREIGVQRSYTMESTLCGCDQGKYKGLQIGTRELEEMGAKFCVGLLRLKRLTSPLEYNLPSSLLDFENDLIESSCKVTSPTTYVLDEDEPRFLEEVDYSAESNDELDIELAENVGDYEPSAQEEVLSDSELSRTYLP

In data set [3] the target is Cytosolic carboxypeptidase 6 (Homo sapiens) (UniProt Q5VU57). The experiment in a line: Inhibition of human CCP6 at 1 nM to 1 mM using tubulin as substrate preincubated for 45 mins measured at 30 sec intervals for 15 mins by UV/vis-spectrophotometry. The essentials:
as §1

In a further data set the target is Collagenase 3 (Homo sapiens, UniProt P45452). The experiment in a line: Inhibition of human MMP13 using fluorogenic Mca-Pro-Leu-Gly-Leu-Dpa-Ala-Arg-NH2 peptide as substrate preincubated for 45 mins measured at 30 sec intervals for 15 mins by UV/vis-spectrophotometry. In short, it runs like this:
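MMPs at nanomolar level with fluorogenic Mca-Pro-Leu-Gly-Leu-Dpa-Ala-Arg-NH2 substrate in 50 mM Tris-HCl pH 6.8, 10 mM CaCl2. Enzyme, inhibitor and buffer preincubated 45 min at 37 °C, then substrate added; initial velocities from 30-sec reads over 15 min, in triplicate.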

The target of data set [4] is Neutrophil elastase (Homo sapiens) (UniProt P08246). As to the kind of experiment: Inhibition of human neutrophil Elastase at 1 nM to 1 mM using succinyl-alanylalanyl-prolyl-valine-4-nitroanilide as substrate preincubated for 45 mins measured at 30 sec intervals for 15 mins by UV/vis-spectrophotometry. The essentials: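 hNElastase 2.0x10-7 M, Suc-AAPVPNA 1.0x10-3 M, in 100 mM Tris-HCl pH 8.0, monitored at 414 nm. Preincubated with inhibitor 45 min at 37 °C before substrate; initial velocities from 30-sec reads over 15 min, triplicate.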
Neutrophil elastase (Homo sapiens), sequence (P08246 whole entry): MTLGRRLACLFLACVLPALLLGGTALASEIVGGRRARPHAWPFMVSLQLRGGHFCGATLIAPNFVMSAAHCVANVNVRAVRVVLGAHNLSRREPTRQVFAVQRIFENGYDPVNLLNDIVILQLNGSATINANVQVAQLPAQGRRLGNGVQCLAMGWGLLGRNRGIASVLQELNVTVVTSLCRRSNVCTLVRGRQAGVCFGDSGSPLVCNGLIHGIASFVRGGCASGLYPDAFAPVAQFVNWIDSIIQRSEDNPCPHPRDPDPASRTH

The next data set is filed under the species Homo sapiens. As to the kind of experiment: Inhibition of pepsin (unknown origin) at 1 nM to 1 mM using H-Leu-Ser-p-nitro-Phe-Nle-Ala-Leu-OMe peptide as substrate preincubated for 45 mins measured at 30 sec intervals for 15 mins by UV/vis-spectrophotometry. The essentials: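 Pepsin 1.0x10-8 M with 2.0x10-4 M LSPNP substrate in 100 mM acetate pH 4.4, monitored at 310 nm. Inhibitor preincubated with enzyme 45 min at 37 °C; initial velocities over 15 min at 30-sec intervals; triplicate.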

Data set [5] has as its target Prothrombin (Homo sapiens) (UniProt P00734). The experiment in a line: Inhibition of human thrombin at 1 nM to 1 mM using benzoylphenyl-valyl-arginine 4-nitroanilide as substrate preincubated for 45 mins measured at 30 sec intervals for 15 mins by UV/vis-spectrophotometry. In short, it runs like this:
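hThrombin 2.0x10-8 M with 1.0x10-3 M BzFVRPNA in 100 mM Tris-HCl pH 8.0, followed at 414 nm. Enzyme and inhibitor preincubated 45 min at 37 °C; substrate then added; initial velocities every 30 sec for 15 min, in triplicate.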

For data set [6], the system named is HeLa. The experiment in a line: Cytotoxicity against human HeLa cells by fluorescence confocal microscopy. Format: cell-based.
For data set [7], the system named is HEK-293T. As to the kind of experiment: Cytotoxicity against HEK293T cells by fluorescence confocal microscopy. Format: cell-based. The conditions noted are these: human.
Data set [8] addresses Mast cell carboxypeptidase A (Homo sapiens) (UniProt P15088). As to the kind of experiment: Binding affinity to CPA3 expressing human HeLa cells assessed as compound co-localization with CPA3 at 1 to 5 uM treated for 6 hrs followed by cell wash and measured by DAPI-staining based fluorescence confocal microscopy. In short, it runs like this:
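HeLa cells with cytoplasmic hCPA3 expression were treated 6 h with the fluorescent probe at 1 or 5 µM, washed, then imaged by fluorescence confocal microscopy for internalization and co-localization with CPA3.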

Data set [9] relates to HEK-293T. As to the kind of experiment: Cytotoxicity against HEK293T cells assessed as reduction in cell viability at 1 to 5 uM after 24 hrs by XTT assay. In kind it is cell-based. Conditions: human. The essentials:
(§2)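 Cells were exposed to compound at 1 and 5 µM for 24h in culture, and viability was then read by the XTT assay.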

Data set [10] concerns HeLa. As to the kind of experiment: Cytotoxicity against human HeLa cells assessed as reduction in cell viability at 1 to 5 uM after 24 hrs by XTT assay. In kind it is cell-based. The essentials: as §2
In general terms: Tetrazolium dyes change colour on reduction, which living cells bring about.

In data set [11] the target is T1, Carboxypeptidase A1 (Homo sapiens) (UniProt P15085).
T1 sequence (whole entry): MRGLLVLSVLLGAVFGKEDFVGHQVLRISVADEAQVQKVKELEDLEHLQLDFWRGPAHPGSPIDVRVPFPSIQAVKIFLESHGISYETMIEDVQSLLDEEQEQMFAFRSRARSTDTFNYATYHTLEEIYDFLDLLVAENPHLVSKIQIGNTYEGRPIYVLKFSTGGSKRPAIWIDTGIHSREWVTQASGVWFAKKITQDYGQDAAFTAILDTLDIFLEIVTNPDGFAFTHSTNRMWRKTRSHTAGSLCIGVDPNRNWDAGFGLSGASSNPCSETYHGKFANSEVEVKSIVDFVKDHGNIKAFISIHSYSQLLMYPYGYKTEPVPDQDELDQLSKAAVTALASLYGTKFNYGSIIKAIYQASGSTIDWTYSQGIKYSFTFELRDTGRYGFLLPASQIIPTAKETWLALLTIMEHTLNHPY
The experiment in a line: Inhibition of human CPA1 peptide degradation activity at 5 to 500 nM using neurotensin peptide as substrate preincubated for 2 hrs followed by substrate addition and measured up to 7 hrs by MALDI-TOF/TOF spectrometry. The essentials: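 Human CPA1 (20nM) digested the model peptide neurotensin over a 0-7h time course, with no inhibitor or with inhibitor at 5 and 500nM. Samples were taken at intervals and analyzed by MALDI-TOF MS.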

These results are taken from ChEMBL document CHEMBL4411328, “Synthesis and Structural/Functional Characterization of Selective M14 Metallocarboxypeptidase Inhibitors Based on Phosphinic Pseudopeptide Scaffold: Implications on the Design of Specific Optical Probes” (J Med Chem, 2019).

Active and inactive are the calls of the source. No cut-off for these calls is given here.

What is called Ki is the equilibrium dissociation constant of an inhibitor or competing ligand from its target. Lower therefore signals tighter binding.

Cytosolic carboxypeptidase 6 (Homo sapiens), sequence (Q5VU57 whole entry): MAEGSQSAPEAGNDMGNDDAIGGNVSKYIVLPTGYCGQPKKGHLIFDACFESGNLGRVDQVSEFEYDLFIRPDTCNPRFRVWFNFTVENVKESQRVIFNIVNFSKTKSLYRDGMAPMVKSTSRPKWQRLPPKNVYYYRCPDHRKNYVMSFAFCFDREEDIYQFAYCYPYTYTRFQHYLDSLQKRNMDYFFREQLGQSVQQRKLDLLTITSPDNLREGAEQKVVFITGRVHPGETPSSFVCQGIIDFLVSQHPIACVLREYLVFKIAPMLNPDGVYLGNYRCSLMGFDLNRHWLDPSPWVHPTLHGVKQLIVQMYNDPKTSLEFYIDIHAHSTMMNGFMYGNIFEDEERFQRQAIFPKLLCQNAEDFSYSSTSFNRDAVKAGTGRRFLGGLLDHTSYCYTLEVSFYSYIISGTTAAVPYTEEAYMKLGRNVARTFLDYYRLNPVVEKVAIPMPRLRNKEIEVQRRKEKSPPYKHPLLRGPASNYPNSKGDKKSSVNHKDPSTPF
Mast cell carboxypeptidase A, sequence (P21961 whole entry): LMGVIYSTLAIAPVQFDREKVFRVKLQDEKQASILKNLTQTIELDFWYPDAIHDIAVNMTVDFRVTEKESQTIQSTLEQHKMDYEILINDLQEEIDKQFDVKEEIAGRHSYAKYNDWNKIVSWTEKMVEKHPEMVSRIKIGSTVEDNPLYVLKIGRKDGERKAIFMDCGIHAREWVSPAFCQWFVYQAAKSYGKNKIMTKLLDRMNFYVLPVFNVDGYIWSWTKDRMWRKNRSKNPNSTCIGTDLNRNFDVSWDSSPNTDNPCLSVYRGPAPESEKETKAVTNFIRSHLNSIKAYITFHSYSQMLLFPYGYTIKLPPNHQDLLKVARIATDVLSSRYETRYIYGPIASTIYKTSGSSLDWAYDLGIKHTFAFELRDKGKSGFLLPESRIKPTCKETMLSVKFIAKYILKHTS
Mast cell carboxypeptidase A (Homo sapiens), sequence (P15088 whole entry): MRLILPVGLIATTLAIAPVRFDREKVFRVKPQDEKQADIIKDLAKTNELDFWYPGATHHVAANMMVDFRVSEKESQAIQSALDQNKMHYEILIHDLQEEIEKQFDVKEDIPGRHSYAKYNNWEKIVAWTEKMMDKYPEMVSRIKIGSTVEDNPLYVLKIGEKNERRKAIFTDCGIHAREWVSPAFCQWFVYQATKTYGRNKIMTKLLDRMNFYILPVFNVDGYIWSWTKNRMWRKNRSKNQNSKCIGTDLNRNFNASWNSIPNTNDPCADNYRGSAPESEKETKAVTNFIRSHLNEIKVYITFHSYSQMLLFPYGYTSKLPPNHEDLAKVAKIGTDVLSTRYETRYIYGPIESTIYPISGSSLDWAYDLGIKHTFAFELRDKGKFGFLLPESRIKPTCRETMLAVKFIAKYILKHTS

Turning to `C[C@H](NC(=O)[C@H](Cc1ccc(O)cc1)NC(=O)COCCOCCNC(=O)CCOCCOCCOCCNC(=O)CCc1ccc(C(=C\C=C2\N(CCCCS(=O)(=O)O)c3ccc4c(S(=O)(=O)[O-])cc(S(=O)(=O)O)cc4c3C2(C)C)/C=C/C2=[N+](CCCCS(=O)(=O)O)c3ccc4c(S(=O)(=O)O)cc(S(=O)(=O)O)cc4c3C2(C)C)cc1)P(=O)(O)C[C@@H](CCc1ccccc1)C(=O)O`, the Ki in data set [1] stood at 0.017 nM; on Collagenase 3 it was 562 nM. Moreover, the inhibition result (in data set [2]; in data set [3]; in [4]; in the data set filed under Homo sapiens; in data set [5]) was “inactive” each time. Further, the Activity entry with HeLa [6] and in the data set on HEK-293T [7] was “Non-Toxic” in each case. The result in data set [8] was Active.
As to `CC(=O)N[C@@H](Cc1ccc(O)cc1)C(=O)N[C@@H](C)P(=O)(O)C[C@@H](CCc1ccccc1)C(=O)O`, the Activity result in the data set with HEK-293T [9] and in the data set with HeLa [10] was “Non-Toxic” each time. Further, in data set [11], the inhibition entry is “Active”.
